Source: ChEMBL document CHEMBL4145462, “Nitrogen-containing ecdysteroid derivatives vs. multi-drug resistance in cancer: Preparation and antitumor activity of oximes, oxime ethers and a lactam” (Eur J Med Chem, 2018)

How the values were obtained:
HeLa = test: Antiproliferative activity against human HeLa cells after 72 hrs by MTT assay; type: functional, cell-based
Procedure, shortened: (§1)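 Cells grown in MEM with 10% FCS, 1% non-essential amino acids and 1% penicillin-streptomycin. Seeded at 5000 cells/well, exposed to 0.1–30.0 µM compound for 72 h. MTT (5 mg/ml solution) was then added for 4 h, formazan dissolved in DMSO, and absorbance read at 545 nm. Cisplatin served as positive control. IC50 came from sigmoidal dose–response fits (log inhibitor vs normalized response, variable slope).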

SiHa = test: Antiproliferative activity against human SiHa cells after 72 hrs by MTT assay; type: functional, cell-based; procedure, shortened: as §1
MDA-MB-231 = test: Antiproliferative activity against human MDA-MB-231 cells after 72 hrs by MTT assay; type: functional, cell-based; conditions: MDA-MB-231, 72 h; procedure, shortened: as §1
MCF7 = test: Antiproliferative activity against human MCF7 cells after 72 hrs by MTT assay; type: functional, cell-based; conditions: MCF7, 72 h; procedure, shortened: as §1
[1] = Cytotoxicity against mouse L5178 cells after 48 hrs by MTT assay; type: functional, cell-based; conditions: L5178, 48 h
Procedure, shortened: (§2)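 Parental mouse lymphoma L5178 and the MDR line made by pHa MDR1/A retrovirus transfection, selected with 60 µg/L colchicine. Grown in McCoy's 5A with horse serum at 37°C, 5% CO2. 5 x 10^4 cells/well, serial compound dilutions, 48 h. MTT added to 0.5 mg/mL final for 4 h, then 10% SDS in 0.01 M HCl overnight, OD read at 540 and 630 nm. IC50 taken as median cytotoxic activity (Dm) from control lanes of checkerboard plates, n=2.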

[2] = Cytotoxicity against mouse L5178 cells expressing human ABCB1 after 48 hrs by MTT assay; type: functional, cell-based; conditions: L5178, 48 h; procedure, shortened: as §2
ABCB1 (P-glycoprotein) [3] = target: T1, ABCB1 (P-glycoprotein) (Homo sapiens, UniProt P08183); test: Inhibition of human ABCB1 expressed in mouse L5178 cells assessed as increase in rhodamine-123 accumulation at 2 uM after 10 mins by flow cytometric analysis relative to control; type: cell-based; conditions: mouse L5178 cells expressing human ABCB1, probe rhodamine-123
T1 sequence (P08183 whole entry): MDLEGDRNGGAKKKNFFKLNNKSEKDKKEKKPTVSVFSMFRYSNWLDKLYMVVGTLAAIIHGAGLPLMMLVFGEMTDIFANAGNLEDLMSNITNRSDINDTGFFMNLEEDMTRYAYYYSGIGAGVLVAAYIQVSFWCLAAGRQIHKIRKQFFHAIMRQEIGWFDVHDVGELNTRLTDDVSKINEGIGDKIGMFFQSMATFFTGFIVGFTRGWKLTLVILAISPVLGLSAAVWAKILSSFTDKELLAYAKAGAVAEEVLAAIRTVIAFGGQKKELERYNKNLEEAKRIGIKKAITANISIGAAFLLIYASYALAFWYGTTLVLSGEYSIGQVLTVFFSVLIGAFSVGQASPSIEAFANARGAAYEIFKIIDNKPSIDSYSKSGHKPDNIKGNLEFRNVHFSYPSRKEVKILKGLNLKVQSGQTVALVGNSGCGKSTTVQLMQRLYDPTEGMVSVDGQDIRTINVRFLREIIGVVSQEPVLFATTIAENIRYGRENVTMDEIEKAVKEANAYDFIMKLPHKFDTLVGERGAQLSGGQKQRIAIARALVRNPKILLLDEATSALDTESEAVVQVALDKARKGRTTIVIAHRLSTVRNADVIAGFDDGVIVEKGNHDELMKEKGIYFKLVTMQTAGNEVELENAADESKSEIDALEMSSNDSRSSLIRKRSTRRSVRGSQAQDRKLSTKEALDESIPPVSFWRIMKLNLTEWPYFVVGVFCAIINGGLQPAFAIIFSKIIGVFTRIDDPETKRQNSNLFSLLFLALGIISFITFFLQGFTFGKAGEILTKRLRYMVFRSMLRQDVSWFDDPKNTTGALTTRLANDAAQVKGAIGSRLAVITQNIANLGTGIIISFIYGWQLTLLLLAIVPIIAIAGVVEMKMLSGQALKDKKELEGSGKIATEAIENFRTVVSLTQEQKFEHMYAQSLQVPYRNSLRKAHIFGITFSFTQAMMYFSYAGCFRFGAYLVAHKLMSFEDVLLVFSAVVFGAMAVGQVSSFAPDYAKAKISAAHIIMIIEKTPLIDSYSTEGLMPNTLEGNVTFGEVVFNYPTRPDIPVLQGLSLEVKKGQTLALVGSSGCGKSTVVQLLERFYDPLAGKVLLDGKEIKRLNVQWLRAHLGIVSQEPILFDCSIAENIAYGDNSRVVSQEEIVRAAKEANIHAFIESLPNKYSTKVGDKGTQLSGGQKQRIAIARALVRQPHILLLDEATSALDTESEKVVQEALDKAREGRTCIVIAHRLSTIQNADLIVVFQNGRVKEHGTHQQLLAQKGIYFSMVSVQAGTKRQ
Procedure, shortened: (§3)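 Cells at 2 × 10^6/mL were preincubated 10 min with compound. Rhodamine 123 then added to 5.2 µM final, 20 min at 37 °C. Cells washed twice in PBS, resuspended and read by flow cytometry. Percent inhibition was scaled between MDR-cell accumulation (0%) and parental L5178 accumulation (100%). Controls: 100 nM tariquidar (positive) and 2% DMSO (negative).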

ABCB1 (P-glycoprotein) [4] = target: T1, ABCB1 (P-glycoprotein); test: Inhibition of human ABCB1 expressed in mouse L5178 cells assessed as increase in rhodamine-123 accumulation at 20 uM after 10 mins by flow cytometric analysis relative to control; type: cell-based; conditions: mouse L5178 cells expressing human ABCB1, probe rhodamine-123; procedure, shortened: as §3
[5] = Synergistic cytotoxicity against mouse L5178 cells assessed as combination index at ED50 using 150:1 test compound to doxorubicin ratio after 48 hrs by MTT-based checkerboard microplate method; type: functional
Procedure, shortened: (§4)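 Checkerboard microplate combinations of compound with doxorubicin at constant molar ratios. 5 × 10^4 cells/well in McCoy's 5A, 48 h at 37°C, 5% CO2. MTT added to 0.5 mg/mL final for 4 h, SDS/HCl overnight, OD read at 540 and 630 nm. Combination indices derived per ratio for 50%, 75% and 90% growth inhibition by median-effect analysis.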

[6] = Synergistic cytotoxicity against mouse L5178 cells expressing human ABCB1 assessed as combination index at ED50 using 15:1 test compound to doxorubicin ratio after 48 hrs by MTT-based checkerboard microplate method; type: functional; procedure, shortened: as §4
[7] = Synergistic cytotoxicity against mouse L5178 cells assessed as combination index at ED75 using 150:1 test compound to doxorubicin ratio after 48 hrs by MTT-based checkerboard microplate method; type: functional; procedure, shortened: as §4
[8] = Synergistic cytotoxicity against mouse L5178 cells assessed as combination index at ED90 using 150:1 test compound to doxorubicin ratio after 48 hrs by MTT-based checkerboard microplate method; type: functional; procedure, shortened: as §4
[9] = Synergistic cytotoxicity against mouse L5178 cells expressing human ABCB1 assessed as combination index at ED75 using 15:1 test compound to doxorubicin ratio after 48 hrs by MTT-based checkerboard microplate method; type: functional; procedure, shortened: as §4
[10] = Synergistic cytotoxicity against mouse L5178 cells expressing human ABCB1 assessed as combination index at ED90 using 15:1 test compound to doxorubicin ratio after 48 hrs by MTT-based checkerboard microplate method; type: functional; procedure, shortened: as §4
[11] = Synergistic cytotoxicity against mouse L5178 cells expressing human ABCB1 assessed as combination index at ED50 using 30:1 test compound to doxorubicin ratio after 48 hrs by MTT-based checkerboard microplate method; type: functional; procedure, shortened: as §4
[12] = Synergistic cytotoxicity against mouse L5178 cells expressing human ABCB1 assessed as combination index at ED75 using 30:1 test compound to doxorubicin ratio after 48 hrs by MTT-based checkerboard microplate method; type: functional; procedure, shortened: as §4
[13] = Synergistic cytotoxicity against mouse L5178 cells expressing human ABCB1 assessed as combination index at ED90 using 30:1 test compound to doxorubicin ratio after 48 hrs by MTT-based checkerboard microplate method; type: functional; procedure, shortened: as §4
[14] = Synergistic cytotoxicity against mouse L5178 cells expressing human ABCB1 assessed as combination index at ED50 using 7.5:1 test compound to doxorubicin ratio after 48 hrs by MTT-based checkerboard microplate method; type: functional; procedure, shortened: as §4
[15] = Synergistic cytotoxicity against mouse L5178 cells expressing human ABCB1 assessed as combination index at ED75 using 7.5:1 test compound to doxorubicin ratio after 48 hrs by MTT-based checkerboard microplate method; type: functional; procedure, shortened: as §4
[16] = Synergistic cytotoxicity against mouse L5178 cells expressing human ABCB1 assessed as combination index at ED90 using 7.5:1 test compound to doxorubicin ratio after 48 hrs by MTT-based checkerboard microplate method; type: functional; procedure, shortened: as §4
[17] = Synergistic cytotoxicity against mouse L5178 cells assessed as combination index at ED50 using 37.5:1 test compound to doxorubicin ratio after 48 hrs by MTT-based checkerboard microplate method; type: functional; procedure, shortened: as §4
[18] = Synergistic cytotoxicity against mouse L5178 cells assessed as combination index at ED75 using 37.5:1 test compound to doxorubicin ratio after 48 hrs by MTT-based checkerboard microplate method; type: functional; procedure, shortened: as §4
[19] = Synergistic cytotoxicity against mouse L5178 cells assessed as combination index at ED90 using 37.5:1 test compound to doxorubicin ratio after 48 hrs by MTT-based checkerboard microplate method; type: functional; procedure, shortened: as §4
[20] = Synergistic cytotoxicity against mouse L5178 cells assessed as combination index at ED50 using 75:1 test compound to doxorubicin ratio after 48 hrs by MTT-based checkerboard microplate method; type: functional; procedure, shortened: as §4
[21] = Synergistic cytotoxicity against mouse L5178 cells assessed as combination index at ED75 using 75:1 test compound to doxorubicin ratio after 48 hrs by MTT-based checkerboard microplate method; type: functional; procedure, shortened: as §4
[22] = Synergistic cytotoxicity against mouse L5178 cells assessed as combination index at ED90 using 75:1 test compound to doxorubicin ratio after 48 hrs by MTT-based checkerboard microplate method; type: functional; procedure, shortened: as §4
[23] = Synergistic cytotoxicity against mouse L5178 cells expressing human ABCB1 assessed as combination index at ED50 using 60:1 test compound to doxorubicin ratio after 48 hrs by MTT-based checkerboard microplate method; type: functional; procedure, shortened: as §4
[24] = Synergistic cytotoxicity against mouse L5178 cells expressing human ABCB1 assessed as combination index at ED75 using 60:1 test compound to doxorubicin ratio after 48 hrs by MTT-based checkerboard microplate method; type: functional; procedure, shortened: as §4
[25] = Synergistic cytotoxicity against mouse L5178 cells expressing human ABCB1 assessed as combination index at ED90 using 60:1 test compound to doxorubicin ratio after 48 hrs by MTT-based checkerboard microplate method; type: functional; procedure, shortened: as §4
[26] = Synergistic cytotoxicity against mouse L5178 cells assessed as combination index at ED50 using 300:1 test compound to doxorubicin ratio after 48 hrs by MTT-based checkerboard microplate method; type: functional; procedure, shortened: as §4
[27] = Synergistic cytotoxicity against mouse L5178 cells assessed as combination index at ED75 using 300:1 test compound to doxorubicin ratio after 48 hrs by MTT-based checkerboard microplate method; type: functional; procedure, shortened: as §4
[28] = Synergistic cytotoxicity against mouse L5178 cells assessed as combination index at ED90 using 300:1 test compound to doxorubicin ratio after 48 hrs by MTT-based checkerboard microplate method; type: functional; procedure, shortened: as §4
[29] = Synergistic cytotoxicity against mouse L5178 cells assessed as combination index at ED50 using 600:1 test compound to doxorubicin ratio after 48 hrs by MTT-based checkerboard microplate method; type: functional; procedure, shortened: as §4
[30] = Synergistic cytotoxicity against mouse L5178 cells assessed as combination index at ED75 using 600:1 test compound to doxorubicin ratio after 48 hrs by MTT-based checkerboard microplate method; type: functional; procedure, shortened: as §4
[31] = Synergistic cytotoxicity against mouse L5178 cells assessed as combination index at ED90 using 600:1 test compound to doxorubicin ratio after 48 hrs by MTT-based checkerboard microplate method; type: functional; procedure, shortened: as §4

| IC50 (HeLa) | IC50 (MDA-MB-231) | IC50 (MCF7) | inhibition at 10 min, 2 µM (ABCB1 (P-glycoprotein) [3]) | inhibition at 10 min, 20 µM (ABCB1 (P-glycoprotein) [4]) | Structure (SMILES) | IC50 (SiHa) | IC50 [1] | IC50 [2] | CI [5] | CI [6] | CI [7] | CI [8] | CI [9] | CI [10] | CI [11] | CI [12] | CI [13] | CI [14] | CI [15] | CI [16] | other results |
| --- | --- | --- | --- | --- | --- | --- | --- | --- | --- | --- | --- | --- | --- | --- | --- | --- | --- | --- | --- | --- | --- |
| > 30 µM | > 30 µM | > 30 µM | 2.25% | 25.1% | CO/N=C1\C=C2[C@H](CC[C@]3(C)[C@@H]([C@@]4(C)OC(C)(C)O[C@@H]4CCC(C)(C)O)CC[C@@]23O)[C@@]2(C)C[C@@H]3OC(C)(C)O[C@@H]3C[C@@H]12 | > 30 µM | 40.9 µM | 55.1 µM | 1.06 | 0.17 | 0.79 | 0.62 | 0.16 | 0.16 | 0.19 | 0.21 | 0.24 | 0.19 | 0.17 | 0.16 | CI [17]: 1.19; CI [18]: 1.14; CI [19]: 1.13; CI [20]: 0.99; CI [21]: 1.06; CI [22]: 1.19; CI [23]: 0.29; CI [24]: 0.39; CI [25]: 0.52; CI [26]: 0.82; CI [27]: 0.8; CI [28]: 0.83; CI [29]: 0.93; CI [30]: 0.9; CI [31]: 0.91 |
| > 30 µM | > 30 µM | 22.6 µM | 17.5% | 78.8% | CCO/N=C1\C=C2[C@H](CC[C@]3(C)[C@@H]([C@@]4(C)OC(C)(C)O[C@@H]4CCC(C)(C)O)CC[C@@]23O)[C@@]2(C)C[C@@H]3OC(C)(C)O[C@@H]3C[C@@H]12 | > 30 µM | 35 µM | 47 µM | 0.17 | 0.57 | 0.8 | 1.1 | 0.16 | 0.15 | 0.2 | 0.23 | 0.26 | 0.18 | 0.14 | 0.12 | CI [17]: 0.55; CI [18]: 0.58; CI [19]: 0.6; CI [20]: 0.59; CI [21]: 0.7; CI [22]: 0.84; CI [23]: 0.31; CI [24]: 0.35; CI [25]: 0.41; CI [26]: 1.09; CI [27]: 1.08; CI [28]: 1.06; CI [29]: 1.02; CI [30]: 0.95; CI [31]: 0.89 |

| Structure (SMILES) | IC50 (HeLa) | IC50 (MDA-MB-231) | IC50 (MCF7) | inhibition at 10 min, 2 µM (ABCB1 (P-glycoprotein) [3]) | inhibition at 10 min, 20 µM (ABCB1 (P-glycoprotein) [4]) | IC50 (SiHa) | IC50 [1] | IC50 [2] | CI [5] | CI [6] | CI [7] | CI [8] | CI [9] | CI [10] | CI [11] | CI [12] | CI [13] | CI [14] | CI [15] | CI [16] | other results |
| --- | --- | --- | --- | --- | --- | --- | --- | --- | --- | --- | --- | --- | --- | --- | --- | --- | --- | --- | --- | --- | --- |
| CC(C)(O)CC[C@H]1OC(C)(C)O[C@]1(C)[C@H]1CC[C@@]2(O)C3=C/C(=N\OC(C)(C)C)[C@@H]4C[C@H]5OC(C)(C)O[C@H]5C[C@]4(C)[C@H]3CC[C@]12C | 8.43 µM | 12.4 µM | 11.1 µM | 38.8% | 112% | 16.1 µM | 28.1 µM | 29.1 µM | 0.24 | 0.66 | 0.91 | 1.26 | 0.23 | 0.25 | 0.27 | 0.29 | 0.36 | 0.3 | 0.2 | 0.17 | CI [17]: 0.58; CI [18]: 0.63; CI [19]: 0.7; CI [20]: 0.56; CI [21]: 0.67; CI [22]: 0.8; CI [23]: 0.38; CI [24]: 0.44; CI [25]: 0.53; CI [26]: 0.91; CI [27]: 0.98; CI [28]: 1.06; CI [29]: 1; CI [30]: 1.3; CI [31]: 1.7 |
